Assay outcomes deposited in PubChem by several laboratories.
Sampled rows, rich in hits. Any-hit rate of the full collection: about 1.8%.
NR2E3 ag-1 = inhibitors of NR2E3-RetCOR corepressor binding, primary screen, NR2E3 agonist project, biochemical, TR-FRET, GST-NR2E3, biotin-RetCOR | inhibition of corepressor binding, % at 4.78 µM | AID 2300, 2010 | 320,000 tested, 0.12% active | 1536-well;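 active means percent inhibition above the cutoff of mean plus 3 SD of all tested compounds, set per screening campaign, cut at about 20% in these data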;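 further: 0% = DMSO wells and 100% = biotin wells as full block of FRET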
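system = GST-tagged NR2E3 plus biotinylated RetCOR corepressor | input = 1.35 nM GST-NR2E3 | also added = 7 nM biotin-RetCOR | schedule = 5 h incubation at 4 °C | measured by = TR-FRET with europium anti-GST and streptavidin-D2, 340 nm excitation | read-out = percent loss of FRET ratio relative to control wells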
GalR3 antag = GalR3 antagonists in HEK293 cells, primary screen, cell-based, fluorescence readout | Galanin receptor type 3 (Homo sapiens), O60755 | HEK293 GalR3-CNG cAMP membrane potential fluorescence; galR3 body fused to GalR1 C-terminus | inhibition, % at 3 µM | 360,000 tested, 0.44% active;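 active means inhibition above the screen-wide average plus 3 SD, cut at about 13% in these data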;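 further: forskolin and galanin both at EC90 stimulate the cells; cAMP rise reported by CNG channel membrane potential dye signal; 0% = forskolin plus galanin with DMSO and 100% = forskolin alone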
Target sequence (O60755 1-299 limits assumed): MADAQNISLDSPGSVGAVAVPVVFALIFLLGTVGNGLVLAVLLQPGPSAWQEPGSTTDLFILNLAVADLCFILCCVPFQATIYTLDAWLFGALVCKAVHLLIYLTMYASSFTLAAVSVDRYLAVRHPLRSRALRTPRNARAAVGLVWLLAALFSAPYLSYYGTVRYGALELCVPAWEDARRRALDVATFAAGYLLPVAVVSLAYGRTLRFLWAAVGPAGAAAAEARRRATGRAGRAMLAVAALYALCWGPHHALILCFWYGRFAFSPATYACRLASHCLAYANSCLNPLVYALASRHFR
NR2E3 ag-2 = NR2E3 agonists in two-hybrid cells, primary screen, cell-based, luminescence, CHO-S, Gal4-NCOR/VP16-NR2E3; inhibition of corepressor binding, % at 3.98 µM; Photoreceptor-specific nuclear receptor (Homo sapiens), Q9Y5X4; 360,000 tested, 0.35% active; AID 602229, 2012; luciferase;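 active means inhibition above the mean of all tested compounds plus 3 SD, cut at about 70% in these data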;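 further: 0% = DMSO with NR2E3 transfected cells and 100% = cells lacking NR2E3 construct; higher means lower luciferase signal from less NR2E3 corepressor binding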
697 NFkB inh = inhibitors of PMA/ionomycin-induced NF-kB reporter, 697 cells, primary screen, B-cell NF-kB inhibitor project, cell-based, luminescence, uHTS | inhibition, % at 4 µM | 330,000 tested, 0.33% active | AID 435022, 2010 | 697 B-cell NF-kB luciferase reporter, 16 h; in the data active means inhibition above about 35%
Gli-Sufu antag = Gli-Sufu pathway antagonists, primary screen, luciferase luminescence, Sufu-KO-LIGHT cells, uHTS; 340,000 tested, 0.74% active; inhibition, % at 5 µM; Sufu-KO-LIGHT fibroblasts, Gli luciferase reporter luminescence;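 active means inhibition above about 55%, limit read from the data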;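 further: 0% = DMSO-treated cells and 100% = wells with medium but no cells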
Jurkat NFkB inh = inhibitors of induced NF-kB luciferase reporter, primary screen, TCR NF-kB activation inhibitor project, cell-based, luminescence, uHTS; Jurkat, PMA/ionomycin-induced NF-kB luciferase reporter; inhibition, % at 4 µM; 330,000 tested, 0.53% active; AID 435003, 2010; in the data active means inhibition above about 50%
Jurkat NFkB conf = PMA/ionomycin-induced NF-kB reporter inhibitors, Jurkat retest, confirmation, T-cell NF-kB inhibitor project, cell-based, luminescence, single concentration | shares compounds with Jurkat NFkB inh | inhibition, % at 4 µM | AID 435020, 2010 | Jurkat NF-kB luciferase, 16 h | 2,700 tested, 27% active;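 active means inhibition reaching about 45% at 4 µM in either replicate, limit read from the data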;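 further: plate controls were PMA/ionomycin stimulated DMSO wells for no effect and unstimulated DMSO wells for full effect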
Numbers without * were called inactive.

How did CC(C)c1ccc(C2C3=C(COC3=O)Nc3cc4c(cc32)OCO4)cc1 (configuration not stated) do in these assays?
NR2E3 ag-1: 1; GalR3 antag: -3; NR2E3 ag-2: 2; 697 NFkB inh: 11; Gli-Sufu antag: 47; Jurkat NFkB inh: 70*; Jurkat NFkB conf: 2

How did Fc1cccc(/C=N/Nc2ccccn2)c1 do in these assays?
NR2E3 ag-1: 3; GalR3 antag: -10; NR2E3 ag-2: -80; 697 NFkB inh: -61; Gli-Sufu antag: -37; Jurkat NFkB inh: -54

Results for N/C(=N\OC(=O)c1ccccc1Cl)c1cccc([N+](=O)[O-])c1 ?
NR2E3 ag-1: -4; GalR3 antag: -9; NR2E3 ag-2: -68; 697 NFkB inh: -235; Gli-Sufu antag: -80; Jurkat NFkB inh: -172; Jurkat NFkB conf: -101

Results for Cc1nc2ccc(NC(=O)c3ccc(Cl)s3)cc2s1 ?
NR2E3 ag-1: 4; GalR3 antag: 0; NR2E3 ag-2: -98; 697 NFkB inh: -191; Gli-Sufu antag: -80; Jurkat NFkB inh: -174; Jurkat NFkB conf: -79

Results for Cc1cc(C)n(-c2nc(Nc3ccccc3C)nc(-n3nc(C)cc3C)n2)n1 ?
NR2E3 ag-1: 0; GalR3 antag: -5; 697 NFkB inh: 16; Jurkat NFkB inh: -5

Results for COC(=O)c1cc2c(c3c4ccccc4n(S(=O)(=O)c4ccccc4)c13)C(=O)N(C)C2 ?
GalR3 antag: -8

What do the screens show for `COc1ccc(C(=O)Nc2ccc(Cn3ccnc3)cc2)cc1OC`?
NR2E3 ag-1: 2; GalR3 antag: -8; NR2E3 ag-2: -40; 697 NFkB inh: -7; Gli-Sufu antag: -2; Jurkat NFkB inh: -19

What do the screens show for `COC(=O)c1cc2c(c3c4cc(F)ccc4n(S(=O)(=O)c4ccc(OC)cc4)c13)C(=O)N(C)C2`?
GalR3 antag: -7

Results for CCOC(=O)/C=C/c1ccc2oc3ccccc3c(=O)c2c1 ?
NR2E3 ag-1: 0; GalR3 antag: -2; NR2E3 ag-2: -27; 697 NFkB inh: -228; Gli-Sufu antag: -108; Jurkat NFkB inh: -165; Jurkat NFkB conf: -92

How did COC(=O)C1=C(C)N(C)C(=NCc2ccccc2C(F)(F)F)NC1c1ccc(C(F)(F)F)cc1 (configuration not stated) do in these assays?
GalR3 antag: -10

What do the screens show for `C[C@@H]1CN([C@@H](C)CO)C(=O)CCCn2nncc2CO[C@H]1CN(C)Cc1ccc(O)cc1`?
GalR3 antag: -4

How did CCOC(=O)c1ccc(NC(=O)Nc2nc3ccccc3s2)cc1 do in these assays?
GalR3 antag: -3; NR2E3 ag-2: 18

What do the screens show for `C[C@H](CO)N1C[C@H](C)[C@@H](CN(C)C(=O)Nc2ccccc2)OCc2cn(nn2)CCCC1=O`?
GalR3 antag: -3

Results for Cc1ccc(-c2nc(-c3ccccn3)no2)cc1 ?
NR2E3 ag-1: 3; GalR3 antag: 0; NR2E3 ag-2: 33; 697 NFkB inh: 26; Gli-Sufu antag: 75*; Jurkat NFkB inh: 69*; Jurkat NFkB conf: 79*

Results for Cc1ccccc1C(=O)N[C@H](C(=O)N1CCC[C@H]1C(=O)NCCc1ccccc1Cl)c1ccccc1 ?
GalR3 antag: -7

How did CCC(=O)OCCNc1cc(SCCC(=O)OC)c2nonc2c1[N+](=O)[O-] do in these assays?
NR2E3 ag-1: 0; GalR3 antag: 4; NR2E3 ag-2: -23; 697 NFkB inh: -10; Gli-Sufu antag: -2; Jurkat NFkB inh: 25

What do the screens show for `Cc1[nH]c2ccccc2c1CC(=O)Nc1ccc(Nc2ccncc2)cc1`?
GalR3 antag: -1
